The results in this text go back to ChEMBL document CHEMBL1795212, “Synthesis and in vitro antimalarial activity of tetraoxane-amine/amide conjugates” (Eur J Med Chem, 2011).

In general, IC50 refers to the concentration that inhibits the measured activity by half.

Data set [1] has as its system Plasmodium falciparum. Briefly: Antimalarial activity against Plasmodium falciparum D6 assessed as plasmodial LDH activity after 72 hrs. Format: functional, organism-based. The settings on record: Plasmodium falciparum, D6, 72 h; read-out: IC50. In a few lines: (§1)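 P. falciparum D6 (chloroquine-sensitive) and W2 (chloroquine-resistant) clones screened in vitro alongside Vero cytotoxicity, up to a highest concentration of 12.5; IC50 determined.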

In data set [2] the test system is Vero. The data set is described as follows: Cytotoxicity against african green monkey Vero cells at 12.5 uM. Format: cell-based. The settings on record: chlorocebus sabaeus. Summed up: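 Mammalian kidney Vero cells screened in vitro for cytotoxicity, in parallel with the antimalarial screen, up to a highest concentration of 12.5.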
The test system of the next data set is BT-549. Briefly: Cytotoxicity against human BT549 cells up to 25 uM. Format: cell-based. In a few lines:
(§2)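 Cytotoxicity panel: four cancer lines (SK-MEL, KB, BT-549, SK-OV-3) and two non-cancer lines (Vero, LLC-PK11), tested up to a concentration of 25.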

Data set [3] concerns Vero. The data set is described as follows: Cytotoxicity against african green monkey Vero cells up to 25 uM. The data set is classed as cell-based. The settings on record: chlorocebus sabaeus. Summed up:
as §2

A short description of data set [4]: Cytotoxicity against pig LLC-PK11 cells up to 25 uM. The data set is classed as cell-based, Sus scrofa. Summed up: as §2
Another data set deals with SK-OV-3. The data set is described as follows: Cytotoxicity against human SKOV3 cells up to 25 uM. The data set is classed as cell-based. In a few lines:
as §2

Data set [5] concerns Plasmodium falciparum. The data set is described as follows: Antimalarial activity against Plasmodium falciparum W2 assessed as plasmodial LDH activity after 72 hrs. Format: functional, organism-based. The settings on record: Plasmodium falciparum, W2, 72 h; read-out: IC50. Summed up: as §1
Another data set deals with SK-MEL. Briefly: Cytotoxicity against human SK-MEL cells up to 25 uM. Format: cell-based. In a few lines: as §2
In a further data set the test system is KB. Briefly: Cytotoxicity against human KB cells up to 25 uM. Format: cell-based. Summed up: as §2
Data set [6] can be described thus: Selectivity index, IC50 for african green monkey Vero cells to IC50 for Plasmodium falciparum W2. The data set is classed as functional. In a few lines: (§3)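 Selectivity index is the cytotoxicity IC50 in Vero cells divided by the antimalarial IC50 against the stated P. falciparum clone (D6 or W2).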
A short description of data set [7]: Selectivity index, IC50 for african green monkey Vero cells to IC50 for Plasmodium falciparum D6. Format: functional. Summed up:
as §3

For `Cc1ccc(C2OOC(c3ccc(CNc4cccnc4)cc3)OO2)cc1` (stereo unspecified), the IC50 with Plasmodium falciparum [1] turned out to be 380 nM; with Plasmodium falciparum [5], 570 nM. For the same compound, the Activity entry (in the data set with Vero [2]; in the data set with BT-549; in the data set on Vero [3]; in data set [4]; with SK-OV-3; in the data set on SK-MEL) was “Non-toxic” in each case. Besides, the Activity result in the data set with KB is on record as “Non-toxic”. Also, the “Ratio IC50” value is listed as over 22.7 in data set [6] and over 34 in [7].
